Assay results gathered from unrelated publications.
Target: Phosphatidylinositol 4-phosphate 5-kinase type-1 gamma (PIP5K1C, Homo sapiens, UniProt O60331)

| Structure (SMILES) | test | conditions | endpoint | value |
| --- | --- | --- | --- | --- |
| COc1ccc2oc(-c3ccc4nc(N)oc4c3)c/c(=N\c3ccccc3NC(=O)CCN)c2c1 | binding | 1 µM | remaining binding | 102% |
| COc1ccc2[nH]c3c4[nH]c5ccc(OC)cc5c4c4c(c3c2c1)C(=O)NC4=O | binding | 1 µM | remaining binding | 81% |
| CC#CC(=O)N1CCC[C@H]1c1nc(-c2ccc(C(=O)Nc3ccccn3)cc2)c2c(N)nccn12 | enzyme activity, inhibitor | 1 µM | inhibition | 0% |
| Cc1ccc(NC(=O)c2ccnc(C(F)(F)F)c2)cc1-c1cc(OCCO)nc(N2CCOCC2)c1 | binding | 1 µM | remaining binding | 98% |
| C1=C/COCc2cc(ccc2OCCN2CCCC2)Nc2nccc(n2)-c2cccc(c2)COC/1 | binding | 0.1 µM | remaining binding | 60% |
| CCCCC(=O)Nc1ccc(-c2ccc3ncn(CCC)c(=O)c3c2)cn1 | binding, competition with immobilised ligand | 0.5 µM | remaining binding | 96% |
| CO[C@@H]1[C@H](N(C)C(=O)c2ccccc2)C[C@H]2O[C@]1(C)n1c3ccccc3c3c4c(c5c6ccccc6n2c5c31)C(=O)NC4 | enzyme activity, inhibitor | 1 µM | inhibition | 11% |
| CC(C)S(=O)(=O)c1ccc2nccc(Nc3ccc4sc(C5CCCC5)nc4c3)c2c1 | enzyme activity, inhibitor | 1 µM | activity vs control | 105% |
